In ChEMBL document CHEMBL1921722, “In vitro and in vivo evaluation of select kahalalide F analogs with antitumor and antifungal activities” (Bioorg Med Chem, 2011):
Values after ≈ are worked out from the molar mass of the structure shown. Active and inactive are the calls of the source.

What was measured:
[1] = tested on: UO-31; experiment: Cytotoxicity against human UO31 cells assessed as cell growth at 80 nM by sulforhodamine B assay relative to control; format: functional; details: read-out: Activity
[2] = tested on: SR; experiment: Cytotoxicity against human SR cells by sulforhodamine B assay; format: functional
Outline: (§1)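 NCI Developmental Therapeutics Program 60-cell-line human tumor panel screen, run at NCI. A single-concentration pre-screen was followed by a five-concentration dose-response in 10-fold steps. GI50 is the concentration that reduces growth of treated cells to half that of untreated control cells. TGI is the concentration that completely halts growth.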

[3] = tested on: SNB-75; experiment: Cytotoxicity against human SNB75 cells assessed as cell growth at 80 nM by sulforhodamine B assay relative to control; format: functional; details: read-out: Activity
[4] = tested on: Hs-578T; experiment: Cytotoxicity against human Hs578T cells assessed as cell growth at 8 uM by sulforhodamine B assay relative to control; format: functional; details: read-out: Activity
[5] = tested on: NCI-H23; experiment: Cytotoxicity against human NCI-H23 cells assessed as cell growth at 8 nM by sulforhodamine B assay relative to control; format: functional; details: read-out: Activity
[6] = tested on: IGROV-1; experiment: Cytotoxicity against human IGROV1 cells by sulforhodamine B assay; format: functional; outline: as §1
[7] = tested on: A498; experiment: Cytotoxicity against human A498 cells by sulforhodamine B assay; format: functional
Outline: (§2)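 Run at NCI in the DTP 60-cell-line human tumor panel by standard procedure. Compounds were first screened at a single concentration, then tested at five tenfold-spaced concentrations. GI50 is the concentration reducing treated-cell growth to half that of untreated controls; TGI is the concentration completely halting growth.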

[8] = tested on: UO-31; experiment: Cytotoxicity against human UO31 cells by sulforhodamine B assay; format: functional; outline: as §1
[9] = tested on: NCI-H23; experiment: Antitumor activity against human NCI-H23 cells xenografted in mouse assessed as tumor cell killing at 4.7 mg/kg, ip qd for 4 days by MTT assay; format: functional, organism-based; set-up: dose 4.7 mg/kg
Outline: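 Hollow-fiber assay in mice. Tumor lines were grown in RPMI-1640 with 10% FBS and 2 mM glutamine. Cells at 2 × 10^6 cells/ml were loaded into 1 mm PVDF fibers (500,000 Da cutoff), heat-sealed at 2 cm and held 24–48 h at 37 °C, 5% CO2 before implantation. Compound was given IP. Fibers were collected the day after the fourth treatment for MTT (OD 540 nm, group means). A ≥50% cut in percent net growth versus vehicle counted as positive.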

[10] = tested on: NCI-H23; experiment: Cytotoxicity against human NCI-H23 cells assessed as cell growth at 8 uM by sulforhodamine B assay relative to control; format: functional; details: read-out: Activity
[11] = tested on: LOX IMVI; experiment: Cytotoxicity against human LOXIMVI cells by sulforhodamine B assay; format: functional; outline: as §1
[12] = tested on: MOLT-4; experiment: Cytotoxicity against human MOLT4 cells assessed as cell growth at 800 nM by sulforhodamine B assay relative to control; format: functional; details: read-out: Activity
[13] = tested on: NCI-H322M; experiment: Cytotoxicity against human NCI-H322M cells assessed as cell growth at 8 uM by sulforhodamine B assay relative to control; format: functional; details: read-out: Activity
[14] = tested on: HCC 2998; experiment: Cytotoxicity against human HCC2998 cells assessed as cell growth at 8 nM by sulforhodamine B assay relative to control; format: functional; details: read-out: Activity
[15] = tested on: K562; experiment: Cytotoxicity against human K562 cells assessed as cell growth at 80 nM by sulforhodamine B assay relative to control; format: functional; details: read-out: Activity
[16] = tested on: NCI-H226; experiment: Cytotoxicity against human NCI-H226 cells assessed as cell growth at 80 uM by sulforhodamine B assay relative to control; format: functional; details: read-out: Activity
[17] = tested on: RXF 393; experiment: Cytotoxicity against human RXF393 cells assessed as cell growth at 8 nM by sulforhodamine B assay relative to control; format: functional; details: read-out: Activity
[18] = tested on: MDA-MB-231; experiment: Cytotoxicity against human MDA-MB-231 cells assessed as cell growth at 80 uM by sulforhodamine B assay relative to control; format: functional; details: read-out: Activity
[19] = tested on: SF-268; experiment: Cytotoxicity against human SF268 cells assessed as cell growth at 800 nM by sulforhodamine B assay relative to control; format: functional; details: read-out: Activity
[20] = tested on: U-251; experiment: Cytotoxicity against human U251 cells by sulforhodamine B assay; format: functional; outline: as §1
[21] = tested on: MDA-MB-435; experiment: Cytotoxicity against human MDA-MB-435 cells by sulforhodamine B assay; format: functional; outline: as §1
[22] = tested on: SK-MEL-2; experiment: Cytotoxicity against human SK-MEL-2 cells assessed as cell growth at 8 nM by sulforhodamine B assay relative to control; format: functional; details: read-out: Activity
[23] = tested on: PC-3; experiment: Cytotoxicity against human PC3 cells assessed as cell growth at 80 nM by sulforhodamine B assay relative to control; format: functional; details: read-out: Activity
[24] = tested on: MDA-MB-435; experiment: Cytotoxicity against human MDA-MB-435 cells assessed as cell growth at 8 uM by sulforhodamine B assay relative to control; format: functional; details: read-out: Activity
[25] = tested on: PC-3; experiment: Cytotoxicity against human PC3 cells assessed as cell growth at 80 uM by sulforhodamine B assay relative to control; format: functional; details: read-out: Activity
[26] = tested on: IGROV-1; experiment: Cytotoxicity against human IGROV1 cells assessed as cell growth at 8 nM by sulforhodamine B assay relative to control; format: functional; details: read-out: Activity
[27] = tested on: NCI-H226; experiment: Cytotoxicity against human NCI-H226 cells assessed as cell growth at 8 uM by sulforhodamine B assay relative to control; format: functional; details: read-out: Activity
[28] = tested on: Hs-578T; experiment: Cytotoxicity against human Hs578T cells by sulforhodamine B assay; format: functional; outline: as §1
[29] = tested on: OVCAR-8; experiment: Cytotoxicity against human OVCAR8 cells assessed as cell growth at 80 uM by sulforhodamine B assay relative to control; format: functional; details: read-out: Activity
[30] = tested on: MDA-MB-231; experiment: Cytotoxicity against human MDA-MB-231 cells assessed as cell growth at 8 nM by sulforhodamine B assay relative to control; format: functional; details: read-out: Activity
[31] = tested on: MOLT-4; experiment: Cytotoxicity against human MOLT4 cells assessed as cell growth at 8 nM by sulforhodamine B assay relative to control; format: functional; details: read-out: Activity
[32] = tested on: SNB-75; experiment: Cytotoxicity against human SNB75 cells assessed as cell growth at 80 uM by sulforhodamine B assay relative to control; format: functional; details: read-out: Activity
[33] = tested on: HL-60(TB); experiment: Cytotoxicity against human HL-60(TB) cells assessed as cell growth at 80 uM by sulforhodamine B assay relative to control; format: functional; details: read-out: Activity
[34] = tested on: LOX IMVI; experiment: Cytotoxicity against human LOXIMVI cells assessed as cell growth at 80 nM by sulforhodamine B assay relative to control; format: functional; details: read-out: Activity
[35] = tested on: SR; experiment: Cytotoxicity against human SR cells assessed as cell growth at 800 nM by sulforhodamine B assay relative to control; format: functional; details: read-out: Activity
[36] = tested on: A498; experiment: Cytotoxicity against human A498 cells assessed as cell growth at 8 uM by sulforhodamine B assay relative to control; format: functional; details: read-out: Activity; outline: as §2
[37] = tested on: Candida albicans; experiment: Antimicrobial activity against Candida albicans ATCC 90028 by CLSI method; format: functional, organism-based
[38] = tested on: UACC-62; experiment: Cytotoxicity against human UACC62 cells assessed as cell growth at 80 uM by sulforhodamine B assay relative to control; format: functional; details: read-out: Activity
[39] = tested on: NCI-H460; experiment: Cytotoxicity against human NCI-H460 cells assessed as cell growth at 8 uM by sulforhodamine B assay relative to control; format: functional; details: read-out: Activity

## C/C=C1\NC(=O)[C@H](Cc2ccccc2)NC(=O)[C@@H](C(C)C)NC(=O)[C@@H]([C@@H](C)CC)NC(=O)[C@H](NC(=O)[C@H](NC(=O)[C@H](CCCNCc2ccc(F)c(C)c2)NC(=O)[C@H]2CCCN2C(=O)[C@H](NC(=O)[C@@H](NC(=O)[C@@H](NC(=O)[C@H](NC(=O)CCCC(C)C)C(C)C)[C@@H](C)O)C(C)C)C(C)C)[C@@H](C)CC)[C@@H](C)OC(=O)[C@H](C(C)C)NC1=O
[1]
  growth at 0.08 µM: 106%
[2]
  GI50: 1.58 µM
  LC50: > 75.9 µM
[2]; read-out: pTGI (converted)
  TGI: 3.47 µM
[3]
  growth at 0.08 µM: 115%
[4]
  growth at 8 µM: -48%
[5]
  growth at 0.008 µM: 102%
[6]
  GI50: 0.708 µM
[6]; read-out: pTGI (converted)
  TGI: 1.86 µM
[7]
  GI50: 1.32 µM
  LC50: 4.47 µM
[7]; read-out: pTGI (converted)
  TGI: 2.45 µM
[8]
  GI50: 1.32 µM
[8]; read-out: pTGI (converted)
  TGI: 2.63 µM
[9]
  Activity: inactive
[10]
  growth at 8 µM: -77%
[11]
  GI50: 1.48 µM
  LC50: 4.9 µM
[11]; read-out: pTGI (converted)
  TGI: 2.69 µM
[12]
  growth at 0.8 µM: 96%
[13]
  growth at 8 µM: -95%
[14]
  growth at 0.008 µM: 108%
[15]
  growth at 0.08 µM: 106%
[16]
  growth at 80 µM: -18%
[17]
  growth at 0.008 µM: 103%
[18]
  growth at 80 µM: -89%
[19]
  growth at 0.8 µM: 63%
[20]
  GI50: 0.363 µM
  LC50: 3.16 µM
[20]; read-out: pTGI (converted)
  TGI: 1.26 µM
[21]
  GI50: 1.15 µM
[21]; read-out: pTGI (converted)
  TGI: 2.19 µM
[22]
  growth at 0.008 µM: 98%
[23]
  growth at 0.08 µM: 104%
[24]
  growth at 8 µM: -95%
[25]
  growth at 80 µM: -76%
[26]
  growth at 0.008 µM: 104%
[27]
  growth at 8 µM: -64%
[28]
  LC50: > 75.9 µM
[28]; read-out: GI50
  GI50: 0.217 µM
[28]; read-out: TGI
  TGI: 0.665 µM
[28]; read-out: pGI50 (converted)
  GI50: 0.219 µM
[28]; read-out: pTGI (converted)
  TGI: 0.661 µM
[29]
  growth at 80 µM: 48%
[30]
  growth at 0.008 µM: 101%
[31]
  growth at 0.008 µM: 103%
[32]
  growth at 80 µM: -19%
[33]
  growth at 80 µM: -37%
[34]
  growth at 0.08 µM: 94%
[35]
  growth at 0.8 µM: 98%
[36]
  growth at 8 µM: -92%
[37]
  IC50: 3.64 µM
  MFC: 20 µM (≈ 32 µg/mL)
  MIC: 10 µM (≈ 16 µg/mL)
[38]
  growth at 80 µM: -91%
[39]
  growth at 8 µM: -71%
